The text below walks through data of ChEMBL document CHEMBL4229432, “Synthesis and biological properties of aryl methyl sulfones” (Bioorg Med Chem, 2018).

The structures appear in SMILES notation. A value given as a limit tells only on which side of the number the result lay.

Series [1] has as its target T1, Prostaglandin G/H synthase 1 (Ovis aries, UniProt P05979).
T1 sequence (P05979 whole entry): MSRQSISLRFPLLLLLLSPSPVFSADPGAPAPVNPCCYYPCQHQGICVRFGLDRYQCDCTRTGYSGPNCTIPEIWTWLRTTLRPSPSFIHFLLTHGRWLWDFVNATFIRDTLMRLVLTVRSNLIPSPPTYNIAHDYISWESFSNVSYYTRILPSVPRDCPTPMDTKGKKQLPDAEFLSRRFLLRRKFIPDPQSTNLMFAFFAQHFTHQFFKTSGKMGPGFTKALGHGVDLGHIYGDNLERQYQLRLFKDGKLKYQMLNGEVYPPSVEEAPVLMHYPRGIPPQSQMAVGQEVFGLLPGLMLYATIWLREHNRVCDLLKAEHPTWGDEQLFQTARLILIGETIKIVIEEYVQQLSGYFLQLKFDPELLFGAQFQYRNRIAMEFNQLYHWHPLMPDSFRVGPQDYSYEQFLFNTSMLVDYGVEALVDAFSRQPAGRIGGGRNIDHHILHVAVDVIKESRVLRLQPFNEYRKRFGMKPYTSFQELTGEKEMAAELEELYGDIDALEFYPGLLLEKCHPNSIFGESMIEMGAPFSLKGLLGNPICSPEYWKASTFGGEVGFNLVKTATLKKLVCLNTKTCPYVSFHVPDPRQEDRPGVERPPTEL
The series can be described thus: Inhibition of ovine COX1 assessed as reduction in PGH2 production by enzyme immunoassay.

Series [2] deals with Rattus norvegicus. Briefly: Toxicity in Sprague-Dawley rat at 70 mg/kg, po. It counts as organism-based. The note with it: in vivo.
In series [3] the test system is Rattus norvegicus. The series can be described thus: Antiinflammatory activity in Sprague-Dawley rat assessed as inhibition of carrageenan-induced paw edema at 70 mg/kg, po pretreated for 1 hr followed by carrageenan challenge and measured after 3 hrs by plethysmometer relative to control. It counts as functional. The method, boiled down: (§1)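 Modified Winter's method in young adult male Sprague-Dawley rats (160-200 g, groups of six), starved 24 h. Oral dose given 1 h before subplantar injection of 0.1 mL 1% carrageenan in sterile pyrogen-free 0.9% NaCl. Paw volume measured by water displacement plethysmometry before and at 3 and 4 h. % inhibition vs controls; mean ± S.E.M.; unpaired one-tailed Student's t-test.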

Series [4] relates to Rattus norvegicus. The series can be described thus: Antiinflammatory activity in Sprague-Dawley rat assessed as inhibition of carrageenan-induced paw edema at 70 mg/kg, po pretreated for 1 hr followed by carrageenan challenge and measured after 4 hrs by plethysmometer relative to control. It counts as functional. The method, boiled down:
as §1
A general note: Carrageenan injected into the paw causes an acute inflammation.

For series [5], the system named is Mus musculus. The series can be described thus: Analgesic activity in CD1 mouse assessed as inhibition of acetic acid-induced writhings at 20 mg/kg, po pretreated for 30 mins followed by acetic acid challenge for 5 mins and measured for 30 mins relative to control. The series is classed as functional. The method, boiled down: (§2)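 Male Swiss CD1 mice, 4-5 weeks, 25 ± 5 g, acclimatized one week. Dose adjusted to body weight and given orally by feeding needle 30 min before i.p. acetic acid (25 mg/kg; 0.25 mL/25 g). NaCl solution served as control. […] Mean ± S.E.M., at least four mice; one-way ANOVA with Student-Newman-Keuls.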

The test system of series [6] is Mus musculus. Briefly: Analgesic activity in CD1 mouse assessed as inhibition of acetic acid-induced writhings at 70 mg/kg, po pretreated for 30 mins followed by acetic acid challenge for 5 mins and measured for 30 mins relative to control. The series is classed as functional. The essentials: as §2
For orientation: Writhing tests count abdominal constrictions after an irritant is injected.

Series [7] has as its system Mus musculus. Briefly: Analgesic activity in CD1 mouse assessed as inhibition of acetic acid-induced writhings at 10 mg/kg, po pretreated for 30 mins followed by acetic acid challenge for 5 mins and measured for 30 mins relative to control. It counts as functional. The method, boiled down:
as §2

In series [8] the test system is HT-29. The series can be described thus: Growth inhibition of human HT-29 cells by MTT assay. It counts as cell-based. In general terms: Tetrazolium dyes change colour on reduction, which living cells bring about.
For series [9], the system named is Rattus norvegicus. The series can be described thus: Ulcerogenicity in Sprague-Dawley rat assessed as hyperemia at 70 mg/kg, po measured after 4 hrs. The series is classed as toxicity, organism-based. To be noted: in vivo. The method, boiled down:
(§3)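 Male Sprague-Dawley rats, 180 ± 20 g, acclimatized one week, 3 per group. Oral dosing by feeding needle, adjusted to body weight; saline and carboxymethylcellulose served as controls. Killed 4 h after dosing; stomach opened along the greater curvature, rinsed with saline, and lesions scored under a magnifying glass.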

In series [10] the test system is Mus musculus. Briefly: Analgesic activity in CD1 mouse assessed as inhibition of acetic acid-induced writhings at 70 mg/kg, po pretreated for 30 mins followed by acetic acid challenge. To be noted: TDE = time-dependent effect. The series is classed as functional, organism-based. The essentials: as §2
Series [11] relates to Rattus norvegicus. The series can be described thus: Ulcerogenicity in Sprague-Dawley rat assessed as gastric lessions at 70 mg/kg, po measured after 4 hrs. The series is classed as toxicity, organism-based. To be noted: in vivo. The method, boiled down:
as §3

The term IC50 denotes the point on the concentration scale where inhibition reaches its midpoint. For the molecule `CN1c2ccccc2Sc2ccc(S(C)(=O)=O)cc21`, the IC50 in series [1] is 1.36 µM. In addition, the Activity result in series [2] is “Non-Toxic”.
In general, inhibition in vivo refers to the share of the control response that was lost under treatment. In the case of `CS(=O)(=O)c1ccc(C(=O)c2ccc(Cl)cc2)cc1`, the inhibition in vivo at 70 mg/kg was 14.9% in series [3] and 18.9% in [4]. The IC50 in series [1] was determined as 5.29 µM. In addition, the Activity entry in series [2] is given as “Non-Toxic”.
`CC(C)Cc1ccc(S(C)(=O)=O)cc1`: the values for the inhibition in vivo at 70 mg/kg in series [3] and in series [4] were 9.6% and 9.5%, respectively. Besides, the IC50 in series [1] came to 7.02 µM. In addition, the Activity entry in series [2] is “Non-Toxic”.
`CN1c2ccccc2Sc2ccc(CC(=O)O)cc21` [METIAZINIC ACID]: the IC50 in series [1] was found to be 6.23 µM.
Turning to `CS(=O)(=O)c1cccc(Oc2ccccc2)c1`, the inhibition in vivo at 70 mg/kg was found to be 27.8% in [3] and 25.4% in series [4]. Moreover, the IC50 in series [1] stood at 4.89 µM. For the same molecule, the Activity entry in series [2] is given as “Non-Toxic”.
Turning to `CC(C(=O)O)c1cccc(C(=O)c2ccccc2)c1` (configuration not stated) [KETOPROFEN], in series [1], the IC50 was 0.11 µM.
As to `CC(C)Cc1ccc(C(C)C(=O)O)cc1` (configuration not stated) [IBUPROFEN], the inhibition in vivo at 20 mg/kg in series [5] came out at 53%. For the same molecule, the inhibition in vivo at 70 mg/kg is 66.7% in series [6] and 23.9% in [4]. Moreover, the inhibition in vivo at 10 mg/kg in series [7] stood at 48%.
Turning to `CC(C(=O)O)c1cccc(Oc2ccccc2)c1` (configuration not stated) [FENOPROFEN], the IC50 in [1] came to 2.73 µM.
Take `COc1ccc2c(c1)c(S(C)(=O)=O)c(C)n2C(=O)c1ccc(Cl)cc1`: the inhibition in vivo at 70 mg/kg in series [3] was 29.9%; in series [4] it was 32.5%. In addition, the half-inhibitory concentration (IC50) in [1] was 0.39 µM; in series [8], above 200 µM. Also, the Activity result in series [2] is given as “Non-Toxic”.
`COc1ccc2cc(S(C)(=O)=O)ccc2c1`: the inhibition in vivo at 70 mg/kg in [3] worked out at 29.4%; in series [6] it was 60.1%; in [4], 34.6%. Also, in series [5], the inhibition in vivo at 20 mg/kg amounted to 56.2%. Moreover, the figures for the IC50 in series [1] and in series [8] were 0.04 µM and above 200 µM, respectively. Also, the Activity result in [2] is “Non-Toxic”; in [9], “Toxic”; in series [11], “Non-Toxic”. For the same molecule, the inhibition in vivo at 10 mg/kg in series [7] worked out at 49.3%. Further, in [10], the inhibition entry is “Tde”.
In the case of `CS(=O)(=O)c1ccc(C(=O)c2ccoc2)cc1`, the inhibition in vivo at 70 mg/kg came out at 27.6% in [3], 64.9% in series [6] and 25.9% in [4]. In addition, in [5], the inhibition in vivo at 20 mg/kg is 50.5%. The IC50 in series [1] is 0.18 µM; in [8] it was above 200 µM. The Activity entry in [2] and in series [11] was “Non-Toxic” throughout. For the same molecule, the inhibition in vivo at 10 mg/kg in series [7] was determined as 45.9%. Besides, the inhibition result in series [10] is “Tde”.
